From ChEMBL document CHEMBL1759987, “2-Acylamino-5-chlorobenzophenones with enhanced selectivity towards malaria parasites” (Eur J Med Chem, 2011) come the findings set out here.

The structures appear in SMILES notation.

System in one data set: not listed separately
Kind of data set: Selectivity index, CC50 for HeLa cells to IC50 for Plasmodium falciparum. Format: functional.
For `O=C(c1ccccc1)c1cc(Cl)ccc1NC(=O)C(c1cccc2ccccc12)N1CCN(CCO)CC1` (racemic), the “Ratio CC50/IC50” value is 18.
The same measure, in the same setting: next, `O=C(c1ccccc1)c1cc(Cl)ccc1NC(=O)C(c1ccc2ccccc2c1)N1CCN(CCO)CC1` (racemic): 94.
As to `O=C(c1ccccc1)c1cc(Cl)ccc1NC(=O)C(c1ccccc1)N1CCOCC1` (racemic), the “Ratio CC50/IC50” value is listed as 6.
In the case of `O=C(c1ccccc1)c1cc(Cl)ccc1NC(=O)C(c1ccccc1)N1CC[S+]([O-])CC1` (racemic), the “Ratio CC50/IC50” value came to 8.
Still for that read-out and setting: as for `O=C(c1ccccc1)c1cc(Cl)ccc1NC(=O)C(c1ccccc1)n1ccnc1` (racemic), the figure is 12.
The same measure, in the same setting: as for `Cl.NC(C(=O)Nc1ccc(Cl)cc1C(=O)c1ccccc1)c1ccccc1` (racemic), the figure is 6; as for `Cl.NC(Cc1ccccc1)C(=O)Nc1ccc(Cl)cc1C(=O)c1ccccc1` (racemic), 3.
On the same count and under the same terms, next, `O=C(c1ccccc1)c1cc(Cl)ccc1NC(=O)C(c1ccccc1)N1CCN(c2ccccc2)CC1` (racemic): 5; `O=C(c1ccccc1)c1cc(Cl)ccc1NC(=O)C(c1ccccc1)N1CCN(c2ccc([N+](=O)[O-])cc2)CC1` (racemic): 5.
Take `O=C(c1ccccc1)c1cc(Cl)ccc1NC(=O)C(c1ccccc1)N1CCN(Cc2ccccc2)CC1` (racemic): the “Ratio CC50/IC50” value turned out to be 6.
`O=CN1CCN(C(C(=O)Nc2ccc(Cl)cc2C(=O)c2ccccc2)c2ccccc2)CC1` (racemic): the “Ratio CC50/IC50” value was found to be 13.
Turning to `CCOC(=O)N1CCN(C(C(=O)Nc2ccc(Cl)cc2C(=O)c2ccccc2)c2ccccc2)CC1` (racemic), the “Ratio CC50/IC50” value is on record as 15.
The same measure, in the same setting: as for `O=C(c1ccccc1)c1cc(Cl)ccc1NC(=O)C(c1ccccc1)N1CCN(CCO)CC1` (racemic), the figure is 150; as for `O=C(c1ccccc1)c1cc(Cl)ccc1NC(=O)C(c1ccccc1)N1CCCCC1` (racemic), 6.
The same measure, in the same setting: as for `O=C1CCN(C(C(=O)Nc2ccc(Cl)cc2C(=O)c2ccccc2)c2ccccc2)CC1` (racemic), the figure is 4; as for `CN1CCN(C(C(=O)Nc2ccc(Cl)cc2C(=O)c2ccccc2)c2ccccc2)CC1` (racemic), 18; as for `CCN1CCN(C(C(=O)Nc2ccc(Cl)cc2C(=O)c2ccccc2)c2ccccc2)CC1` (racemic), 21.
On the same count and under the same terms, next, `CN1CCN(C(=O)NC(C(=O)Nc2ccc(Cl)cc2C(=O)c2ccccc2)c2ccccc2)CC1` (single isomer, unassigned): 17.

The test system of a further data set is Plasmodium falciparum. Nature of the data set: Antiplasmodial activity against multidrug- resistant Plasmodium falciparum Dd2 assessed as inhibition of [3H]hypoxanthine incorporation after 72 hrs. Format: functional, organism-based. The procedure, abridged: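 Dd2 parasites kept in continuous culture and sorbitol-synchronized, then exposed to a range of concentrations for 72 h. Growth read by [3H]-hypoxanthine incorporation and converted to percent inhibition. IC50 taken from sigmoidal dose-response curves fitted with a Hill function. At least three independent repeats, reported as mean ± SEM.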
As for `O=C(c1ccccc1)c1cc(Cl)ccc1NC(=O)C(c1cccc2ccccc12)N1CCN(CCO)CC1` (racemic), the IC50 turned out to be 0.95 µM.
Still for that read-out and setting: next, `O=C(c1ccccc1)c1cc(Cl)ccc1NC(=O)C(c1ccc2ccccc2c1)N1CCN(CCO)CC1` (racemic): 0.18 µM.
The same measure, in the same setting: as for `O=C(c1ccccc1)c1cc(Cl)ccc1NC(=O)C(c1ccccc1)N1CCOCC1` (racemic), the figure is 6.72 µM.
Still for that read-out and setting: as for `O=C(c1ccccc1)c1cc(Cl)ccc1NC(=O)C(c1ccccc1)N1CC[S+]([O-])CC1` (racemic), the figure is 9.02 µM; as for `O=C(c1ccccc1)c1cc(Cl)ccc1NC(=O)C(c1ccccc1)n1ccnc1` (racemic), 4.51 µM.
For the molecule `Cl.NC(C(=O)Nc1ccc(Cl)cc1C(=O)c1ccccc1)c1ccccc1` (racemic), the IC50 was 6.71 µM.
Still for that read-out and setting: as for `NC(CO)C(=O)Nc1ccc(Cl)cc1C(=O)c1ccccc1` (racemic), the figure is over 20 µM.
Still for that read-out and setting: next, `Cl.NC(Cc1ccccc1)C(=O)Nc1ccc(Cl)cc1C(=O)c1ccccc1` (racemic): 14.1 µM; `O=C(c1ccccc1)c1cc(Cl)ccc1NC(=O)C(c1ccccc1)N1CCN(c2ccccc2)CC1` (racemic): over 20 µM; `O=C(c1ccccc1)c1cc(Cl)ccc1NC(=O)C(c1ccccc1)N1CCN(c2ccc([N+](=O)[O-])cc2)CC1` (racemic): over 20 µM.
On the same count and under the same terms, as for `O=C(c1ccccc1)c1cc(Cl)ccc1NC(=O)C(c1ccccc1)N1CCN(Cc2ccccc2)CC1` (racemic), the figure is over 20 µM; as for `O=CN1CCN(C(C(=O)Nc2ccc(Cl)cc2C(=O)c2ccccc2)c2ccccc2)CC1` (racemic), 3.77 µM; as for `CCOC(=O)N1CCN(C(C(=O)Nc2ccc(Cl)cc2C(=O)c2ccccc2)c2ccccc2)CC1` (racemic), 4.26 µM.
On to `O=C(c1ccccc1)c1cc(Cl)ccc1NC(=O)C(c1ccccc1)N1CCN(CCO)CC1` (racemic), for which the IC50 was determined as 0.33 µM.
On the same count and under the same terms, next, `O=C(c1ccccc1)c1cc(Cl)ccc1NC(=O)C(c1ccccc1)N1CCCCC1` (racemic): 10.2 µM.
Still for that read-out and setting: as for `O=C1CCN(C(C(=O)Nc2ccc(Cl)cc2C(=O)c2ccccc2)c2ccccc2)CC1` (racemic), the figure is 7.43 µM; as for `CN1CCN(C(C(=O)Nc2ccc(Cl)cc2C(=O)c2ccccc2)c2ccccc2)CC1` (racemic), 3.54 µM.
Same read-out and setting: next, `CCN1CCN(C(C(=O)Nc2ccc(Cl)cc2C(=O)c2ccccc2)c2ccccc2)CC1` (racemic): 3.62 µM; `CN1CCN(C(=O)NC(C(=O)Nc2ccc(Cl)cc2C(=O)c2ccccc2)c2ccccc2)CC1` (single isomer, unassigned): 4.21 µM.

System in a further data set: not listed separately
Nature of the data set: Cytotoxicity in human HeLa cells assessed as cell viability after 72 hrs. Format: cell-based. The procedure, abridged: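 HeLa cells grown in RPMI 1640 with 10% heat-inactivated FBS and gentamicin at 37 °C. About 10,000 cells seeded per well, preincubated 48 h without compound. DMSO stocks (10 mg/ml) diluted 1:200 in medium and added, then 72 h at 37 °C, 5% CO2. Cells fixed with glutaraldehyde, stained with 0.05% methylene blue, eluted with 0.33 M HCl, OD read at 660 nm.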
With `O=C(c1ccccc1)c1cc(Cl)ccc1NC(=O)C(c1cccc2ccccc12)N1CCN(CCO)CC1` (racemic), the 50% cytotoxic concentration (CC50) at 72 h was found to be 17 µM.
The same measure, in the same setting: as for `O=C(c1ccccc1)c1cc(Cl)ccc1NC(=O)C(c1ccc2ccccc2c1)N1CCN(CCO)CC1` (racemic), the figure is 17 µM; as for `O=C(c1ccccc1)c1cc(Cl)ccc1NC(=O)C(c1ccccc1)N1CCOCC1` (racemic), 39 µM.
Same read-out and setting: as for `O=C(c1ccccc1)c1cc(Cl)ccc1NC(=O)C(c1ccccc1)N1CC[S+]([O-])CC1` (racemic), the figure is 71 µM.
Still for that read-out and setting: next, `O=C(c1ccccc1)c1cc(Cl)ccc1NC(=O)C(c1ccccc1)n1ccnc1` (racemic): 55 µM; `Cl.NC(C(=O)Nc1ccc(Cl)cc1C(=O)c1ccccc1)c1ccccc1` (racemic): 37 µM; `Cl.NC(Cc1ccccc1)C(=O)Nc1ccc(Cl)cc1C(=O)c1ccccc1` (racemic): 38 µM.
As for `O=C(c1ccccc1)c1cc(Cl)ccc1NC(=O)C(c1ccccc1)N1CCN(c2ccccc2)CC1` (racemic), the CC50 at 72 h is over 98 µM.
The same measure, in the same setting: next, `O=C(c1ccccc1)c1cc(Cl)ccc1NC(=O)C(c1ccccc1)N1CCN(c2ccc([N+](=O)[O-])cc2)CC1` (racemic): over 90 µM.
On the same count and under the same terms, as for `O=C(c1ccccc1)c1cc(Cl)ccc1NC(=O)C(c1ccccc1)N1CCN(Cc2ccccc2)CC1` (racemic), the figure is over 118 µM; as for `O=CN1CCN(C(C(=O)Nc2ccc(Cl)cc2C(=O)c2ccccc2)c2ccccc2)CC1` (racemic), 50 µM.
Same read-out and setting: as for `CCOC(=O)N1CCN(C(C(=O)Nc2ccc(Cl)cc2C(=O)c2ccccc2)c2ccccc2)CC1` (racemic), the figure is 64 µM.
Turning to `O=C(c1ccccc1)c1cc(Cl)ccc1NC(=O)C(c1ccccc1)N1CCN(CCO)CC1` (racemic), the CC50 at 72 h was found to be 49 µM.
Same read-out and setting: as for `O=C(c1ccccc1)c1cc(Cl)ccc1NC(=O)C(c1ccccc1)N1CCCCC1` (racemic), the figure is 63 µM; as for `O=C1CCN(C(C(=O)Nc2ccc(Cl)cc2C(=O)c2ccccc2)c2ccccc2)CC1` (racemic), 27 µM.
The same measure, in the same setting: as for `CN1CCN(C(C(=O)Nc2ccc(Cl)cc2C(=O)c2ccccc2)c2ccccc2)CC1` (racemic), the figure is 63 µM; as for `CCN1CCN(C(C(=O)Nc2ccc(Cl)cc2C(=O)c2ccccc2)c2ccccc2)CC1` (racemic), 76 µM; as for `CN1CCN(C(=O)NC(C(=O)Nc2ccc(Cl)cc2C(=O)c2ccccc2)c2ccccc2)CC1` (single isomer, unassigned), 72 µM.

For orientation: IC50 means the concentration that gives 50% inhibition. What is called CC50 is the concentration at which the toxic effect on the cells reaches its halfway point.
